Measurements published in ChEMBL document CHEMBL2331331 (J Med Chem, 2013).

Tests used:
[1] = target: Vascular endothelial growth factor receptor 2 (Danio rerio, UniProt Q5GIT4); experiment: Inhibition of VEGFR2 in transgenic zebrafish embryo assessed as inhibition of intersegmental vessels formation measured 33 hrs post fertilization by fluorescence microscopic analysis
Outline: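 FLK-1:EGFP transgenic zebrafish embryos, 10 per well, exposed at 28.5 °C from 15 to 31 hpf to compound in fish water at 1.25, 2.5 or 5 μM (diluted from a 10 mmol/L DMSO stock); 0.3% DMSO as vehicle control. Embryos were imaged at 33 hpf, and ISVs above the yolk extension were scored for length. n = 11, mean ± SD, ANOVA.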

HeLa = experiment: Cytotoxicity against human HeLa cells assessed as growth inhibition after 72 hrs by MTT assay; assay type: functional, cell-based
Outline: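 MTT viability assay with serial inhibitor dilutions for 72 h at 37 °C, then MTT for 2–4 h and OD read at 570 nm. Leukemia lines were seeded at (1–4) × 10⁴ cells/well and lysed with 20% acidified SDS. Adherent lines were seeded at (2–5) × 10³ cells/well, dosed after 24 h and dissolved in DMSO. Triplicate; mean ± SD.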

[2] = target: T1, Receptor-type tyrosine-protein kinase FLT3 (Homo sapiens, UniProt P36888); experiment: Inhibition of FLT3 (unknown origin)
T1 sequence (P36888 whole entry): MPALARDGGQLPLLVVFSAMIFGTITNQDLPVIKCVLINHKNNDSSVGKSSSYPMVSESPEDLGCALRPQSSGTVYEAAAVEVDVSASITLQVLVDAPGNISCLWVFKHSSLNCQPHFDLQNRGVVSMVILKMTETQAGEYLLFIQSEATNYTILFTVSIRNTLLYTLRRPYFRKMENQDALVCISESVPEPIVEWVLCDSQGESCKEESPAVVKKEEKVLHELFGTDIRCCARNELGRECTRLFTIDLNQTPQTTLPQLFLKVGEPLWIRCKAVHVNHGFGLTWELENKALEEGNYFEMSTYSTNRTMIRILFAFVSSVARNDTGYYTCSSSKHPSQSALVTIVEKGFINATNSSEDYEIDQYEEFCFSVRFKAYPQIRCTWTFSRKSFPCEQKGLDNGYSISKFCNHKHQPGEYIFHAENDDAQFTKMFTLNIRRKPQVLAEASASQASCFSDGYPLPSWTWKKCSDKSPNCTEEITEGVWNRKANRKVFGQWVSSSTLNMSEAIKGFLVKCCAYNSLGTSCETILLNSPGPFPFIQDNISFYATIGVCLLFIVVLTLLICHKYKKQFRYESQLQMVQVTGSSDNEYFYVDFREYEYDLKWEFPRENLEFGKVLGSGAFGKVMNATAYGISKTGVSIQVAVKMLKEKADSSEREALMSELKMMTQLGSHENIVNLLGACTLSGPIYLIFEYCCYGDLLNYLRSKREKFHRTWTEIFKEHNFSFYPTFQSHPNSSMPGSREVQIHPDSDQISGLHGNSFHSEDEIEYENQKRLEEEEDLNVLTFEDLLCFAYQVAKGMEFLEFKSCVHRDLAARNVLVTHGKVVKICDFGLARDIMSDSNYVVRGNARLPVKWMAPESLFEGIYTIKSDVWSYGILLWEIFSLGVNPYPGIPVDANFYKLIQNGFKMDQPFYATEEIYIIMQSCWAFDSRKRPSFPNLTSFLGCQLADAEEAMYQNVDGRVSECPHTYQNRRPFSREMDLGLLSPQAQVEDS

[3] = target: Receptor-type tyrosine-protein kinase FLT3 (Homo sapiens, UniProt P36888, ITD); experiment: Binding affinity to FLT3-ITD mutant (unknown origin)
[4] = target: Vascular endothelial growth factor receptor 2 (Homo sapiens, UniProt P35968); experiment: Inhibition of VEGFR2 (unknown origin)
Chain of Vascular endothelial growth factor receptor 2 (Homo sapiens, UniProt P35968) (P35968 whole entry): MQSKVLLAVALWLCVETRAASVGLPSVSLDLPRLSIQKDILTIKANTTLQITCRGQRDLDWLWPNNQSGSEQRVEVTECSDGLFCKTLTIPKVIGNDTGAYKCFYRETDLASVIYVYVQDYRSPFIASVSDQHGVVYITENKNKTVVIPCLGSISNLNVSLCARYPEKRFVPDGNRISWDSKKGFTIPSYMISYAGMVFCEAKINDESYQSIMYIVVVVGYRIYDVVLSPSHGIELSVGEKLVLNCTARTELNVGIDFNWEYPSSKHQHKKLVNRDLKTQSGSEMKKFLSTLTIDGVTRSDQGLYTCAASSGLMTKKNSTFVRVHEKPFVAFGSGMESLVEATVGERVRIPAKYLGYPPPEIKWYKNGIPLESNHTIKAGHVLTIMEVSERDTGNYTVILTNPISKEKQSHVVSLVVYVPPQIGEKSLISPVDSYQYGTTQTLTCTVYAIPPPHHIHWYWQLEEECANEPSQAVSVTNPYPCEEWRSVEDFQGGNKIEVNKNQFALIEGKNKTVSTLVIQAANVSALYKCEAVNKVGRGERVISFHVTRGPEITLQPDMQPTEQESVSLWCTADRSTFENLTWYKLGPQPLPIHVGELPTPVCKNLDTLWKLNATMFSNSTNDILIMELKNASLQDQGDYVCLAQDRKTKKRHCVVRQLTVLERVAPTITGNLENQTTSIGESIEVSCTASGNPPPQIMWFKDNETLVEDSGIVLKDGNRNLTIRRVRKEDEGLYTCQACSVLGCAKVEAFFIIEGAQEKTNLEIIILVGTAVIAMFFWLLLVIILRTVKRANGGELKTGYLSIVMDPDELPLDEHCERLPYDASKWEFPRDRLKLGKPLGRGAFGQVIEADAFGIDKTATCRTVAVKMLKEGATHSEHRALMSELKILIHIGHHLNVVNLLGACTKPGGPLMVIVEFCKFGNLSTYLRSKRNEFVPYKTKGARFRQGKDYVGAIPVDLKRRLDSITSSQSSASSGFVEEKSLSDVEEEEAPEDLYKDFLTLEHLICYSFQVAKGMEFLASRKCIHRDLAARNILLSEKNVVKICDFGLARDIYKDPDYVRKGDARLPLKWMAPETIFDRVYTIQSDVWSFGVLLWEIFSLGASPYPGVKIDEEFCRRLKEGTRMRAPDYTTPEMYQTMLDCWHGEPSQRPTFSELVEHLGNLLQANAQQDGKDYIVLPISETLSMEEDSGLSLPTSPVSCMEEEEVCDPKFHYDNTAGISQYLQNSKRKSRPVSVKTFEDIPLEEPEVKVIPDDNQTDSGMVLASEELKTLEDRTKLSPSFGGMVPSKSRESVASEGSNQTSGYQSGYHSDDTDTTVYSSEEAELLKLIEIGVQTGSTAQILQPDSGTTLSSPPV

Chain of Vascular endothelial growth factor receptor 2 (Danio rerio, UniProt Q5GIT4) (Q5GIT4 whole entry): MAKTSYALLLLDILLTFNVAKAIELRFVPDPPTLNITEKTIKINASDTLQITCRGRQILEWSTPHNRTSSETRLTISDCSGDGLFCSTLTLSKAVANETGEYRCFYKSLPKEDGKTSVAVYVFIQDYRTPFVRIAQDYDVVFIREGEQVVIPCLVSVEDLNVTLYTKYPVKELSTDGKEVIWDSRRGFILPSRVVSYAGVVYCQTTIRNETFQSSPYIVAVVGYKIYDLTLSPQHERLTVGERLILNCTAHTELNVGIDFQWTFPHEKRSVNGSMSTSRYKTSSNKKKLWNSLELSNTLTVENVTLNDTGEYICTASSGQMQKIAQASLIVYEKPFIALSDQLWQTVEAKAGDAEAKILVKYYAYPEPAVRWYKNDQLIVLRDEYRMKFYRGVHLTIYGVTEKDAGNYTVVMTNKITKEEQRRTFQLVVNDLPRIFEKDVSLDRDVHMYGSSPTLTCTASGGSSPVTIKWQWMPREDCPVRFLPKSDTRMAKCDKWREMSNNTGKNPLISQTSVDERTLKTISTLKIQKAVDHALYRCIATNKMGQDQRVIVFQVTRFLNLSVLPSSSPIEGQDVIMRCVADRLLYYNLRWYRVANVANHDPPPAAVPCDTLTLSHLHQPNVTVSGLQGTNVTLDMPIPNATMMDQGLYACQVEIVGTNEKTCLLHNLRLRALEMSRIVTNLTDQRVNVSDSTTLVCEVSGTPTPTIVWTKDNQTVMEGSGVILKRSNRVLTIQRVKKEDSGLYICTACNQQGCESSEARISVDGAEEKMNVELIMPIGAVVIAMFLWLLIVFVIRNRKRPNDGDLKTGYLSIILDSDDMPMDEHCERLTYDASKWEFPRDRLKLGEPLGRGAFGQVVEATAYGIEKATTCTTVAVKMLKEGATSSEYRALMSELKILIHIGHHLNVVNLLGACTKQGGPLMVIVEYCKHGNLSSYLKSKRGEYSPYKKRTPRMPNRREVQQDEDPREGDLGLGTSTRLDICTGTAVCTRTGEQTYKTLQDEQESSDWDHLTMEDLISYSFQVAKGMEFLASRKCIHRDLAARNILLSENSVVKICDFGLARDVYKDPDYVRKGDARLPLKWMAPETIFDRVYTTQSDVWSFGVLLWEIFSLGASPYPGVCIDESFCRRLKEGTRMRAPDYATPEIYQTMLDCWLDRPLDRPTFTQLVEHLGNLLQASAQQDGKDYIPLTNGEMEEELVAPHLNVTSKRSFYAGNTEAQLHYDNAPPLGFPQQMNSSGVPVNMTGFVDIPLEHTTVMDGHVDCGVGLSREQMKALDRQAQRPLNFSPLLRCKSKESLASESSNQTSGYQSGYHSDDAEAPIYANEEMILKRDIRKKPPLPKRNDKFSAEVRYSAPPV

Compound	IC50 [1] [µM]	IC50 (HeLa) [µM]	IC50 [2] [µM]	Kd [3] [µM]	IC50 [4] [µM]
O=C(Nc1cccc(Oc2ncnc3n[nH]cc23)c1)c1ccc(C(F)(F)F)cc1	> 100	> 10			
O=C(Cc1ccc(C(F)(F)F)cc1)Nc1cccc(Oc2ncnc3[nH]ncc23)c1	> 100	> 10			
O=C(Nc1ccc(Oc2ncnc3[nH]ncc23)cc1)Nc1cccc(F)c1	16.6	> 10			
O=C(Nc1ccc(Oc2ncnc3[nH]ncc23)cc1)Nc1ccc(N2CCOCC2)cc1	> 100	> 10			
Cc1cccc(NC(=O)Nc2ccc(Oc3ncnc4[nH]ncc34)cc2)c1C	98.8	> 10			
O=C(Nc1ccc(Oc2ncnc3[nH]ncc23)cc1)Nc1ccc(C(F)(F)F)cc1	1.2	> 10	0.032	0.91	0.038
O=C(Nc1ccc(C(F)(F)F)cc1)Nc1cccc(Oc2ncnc3[nH]ncc23)c1	> 100	> 10			
COc1cccc(NC(=O)Nc2ccc(Oc3ncnc4c3cnn4C)cc2)c1	> 100	> 10			
O=C(NCC1CCCCC1)Nc1ccc(Oc2ncnc3[nH]ncc23)cc1	> 100	> 10			
Cn1ncc2c(Oc3ccc(NC(=O)Nc4ccc(C(F)(F)F)cc4)cc3)ncnc21	> 100	> 10			
COc1cccc(NC(=O)Nc2ccc(Oc3ncnc4n[nH]cc34)cc2)c1	82	> 10			
O=C(Nc1ccc(Oc2ncnc3n[nH]cc23)cc1)Nc1cccc(OC(F)(F)F)c1	17.8	> 10			
O=C(Nc1ccc(Br)cc1)Nc1cccc(Oc2ncnc3[nH]ncc23)c1	> 100	> 10			
O=C(Nc1ccc(Br)cc1)Nc1ccc(Oc2ncnc3[nH]ncc23)cc1	74.7	> 10			
O=C(Nc1ccc(Oc2ncnc3[nH]ncc23)cc1)Nc1cccc(C(F)(F)F)c1	1.05	> 10		0.0066	
CC(NC(=O)Nc1ccc(Oc2ncnc3n[nH]cc23)cc1)c1ccccc1 (stereo not given)	> 98.2	> 10			
O=C(Nc1ccc(F)cc1)Nc1ccc(Oc2ncnc3[nH]ncc23)cc1	89.4	> 10			

Compound	IC50 [1] [µM]	IC50 (HeLa) [µM]	IC50 [2] [µM]	Kd [3] [µM]	IC50 [4] [µM]
O=C(Nc1ccc(Oc2ncnc3n[nH]cc23)cc1)Nc1cccnc1	> 100	> 10			
O=C(Cc1ccc(Br)cc1)Nc1ccc(Oc2ncnc3n[nH]cc23)cc1	74.7	> 10			
Cc1cccc(NC(=O)Nc2ccc(Nc3ncnc4n[nH]cc34)cc2)c1C	> 100	> 10			
O=C(Cc1ccc(Br)cc1)Nc1cccc(Oc2ncnc3n[nH]cc23)c1	> 100	> 10			
O=C(Nc1ccc(Oc2ncnc3n[nH]cc23)cc1)Nc1cc(C(F)(F)F)cc(C(F)(F)F)c1	5.18	> 10			
O=C(Nc1ccccc1)Nc1ccc(Oc2ncnc3n[nH]cc23)cc1	20.2	> 10			
O=C(Nc1ccc(Oc2ncnc3[nH]ncc23)cc1)Nc1ccc(C(F)(F)F)cc1Cl	8.46	> 10			
CC(C)c1cccc(NC(=O)Nc2ccc(Oc3ncnc4n[nH]cc34)cc2)c1	7.73	> 10			
O=C(Nc1cccc(Oc2ncnc3[nH]ncc23)c1)c1ccc(Br)cc1	> 100	> 10			
CNC(=O)c1cc(Oc2ccc(NC(=O)Nc3ccc(Cl)c(C(F)(F)F)c3)cc2)ccn1 [SORAFENIB]	2.6	4.16			
O=C(Nc1ccc(Oc2ncnc3n[nH]cc23)cc1)NC1CCCCC1	> 100	> 10			
COc1cccc(NC(=O)Nc2ccc(Nc3ncnc4[nH]ncc34)cc2)c1	> 100	> 10			
O=C(Nc1ccc(Br)cc1)Nc1ccc(Nc2ncnc3n[nH]cc23)cc1	> 100	> 10			
O=C(Nc1ccc(Oc2ncnc3n[nH]cc23)cc1)c1ccc(Br)cc1	74.7	> 10			
O=C(Nc1ccc(Nc2ncnc3[nH]ncc23)cc1)Nc1ccc(C(F)(F)F)cc1	> 100	> 10			
CC(NC(=O)Nc1ccc(Nc2ncnc3[nH]ncc23)cc1)c1ccccc1 (stereo not given)	> 100	> 10			
